Most compounds without a hit are left out; they make up all but 0.97% or so of the library.
GASC-1 inh – inhibitors of GASC-1 histone demethylase, primary screen, biochemical, fluorescence, DELFIA europium. Lysine-specific demethylase 4C (Homo sapiens), Q9H3R0. GST-JMJD2C(1-420) H3K9me3 demethylation. inhibition, % at 2.35 µM. 330,000 tested, 0.069% active. AID 2099, 2009;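 active = more than half of a compound's replicate wells show inhibition beyond 50%, single wells judged on their own value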;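 note: signal counts dimethyl H3K9 product captured on neutravidin plate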
UCH37 inh – inhibitors of human UCH37 deubiquitinase, primary screen, biochemical, Ub-AMC cleavage, fluorescence; purified proteasome/UCH37; inhibition, % (no concentration beside the values); 330,000 tested, 0.33% active; AID 588478, 2011;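 active = mean inhibition over replicate wells above about 20%, limit read from the data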
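System: Proteasome-associated human UCH37 deubiquitinase; Input: 0.15 nM proteasome in added enzyme buffer; Also added: Ub-AMC substrate from 1 µM stock; Incubation: 30 min compound-proteasome preincubation then 25 min substrate reaction, room temperature; Detection: fluorescence, ex 355 nm, em 460 nm; Read-out: % inhibition of Ub-AMC cleavage fluorescence; Benchmarks: no-proteasome and no-compound wells.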
APOBEC3A inh – APOBEC3A ssDNA deaminase inhibitors, primary screen, selectivity assay for APOBEC3G inhibitor project, biochemical, FAM/TAMRA oligo cleavage fluorescence; DNA dC->dU-editing enzyme APOBEC-3A (Homo sapiens), P31941; recombinant A3A, FAM/TAMRA ssDNA deamination fluorescence; inhibition, % at 20 µM; 330,000 tested, 0.41% active;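 active = at least 40% inhibition at 20 µM here, with at most 30% in a related deaminase screen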
Target sequence (P31941 whole entry, looked up): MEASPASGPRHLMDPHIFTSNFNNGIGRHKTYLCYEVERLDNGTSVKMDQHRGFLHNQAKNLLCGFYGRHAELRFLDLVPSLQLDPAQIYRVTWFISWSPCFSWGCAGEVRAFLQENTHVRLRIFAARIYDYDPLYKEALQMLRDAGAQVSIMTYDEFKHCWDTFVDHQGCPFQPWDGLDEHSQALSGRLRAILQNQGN
A3G deaminase – APOBEC3G DNA deaminase inhibitors, primary screen, biochemical, fluorescence, single-stranded DNA substrate, uHTS | DNA dC->dU-editing enzyme APOBEC-3G (Homo sapiens), Q9HC16 | recombinant A3G, ssDNA deamination FAM/TAMRA fluorescence | inhibition, % at 20 µM | 330,000 tested, 0.28% active | AID 493012, 2011;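 active = inhibition of at least 40% at 20 µM, with no more than 30% in the related APOBEC3A deaminase screen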
Target sequence (Q9HC16 whole entry, looked up): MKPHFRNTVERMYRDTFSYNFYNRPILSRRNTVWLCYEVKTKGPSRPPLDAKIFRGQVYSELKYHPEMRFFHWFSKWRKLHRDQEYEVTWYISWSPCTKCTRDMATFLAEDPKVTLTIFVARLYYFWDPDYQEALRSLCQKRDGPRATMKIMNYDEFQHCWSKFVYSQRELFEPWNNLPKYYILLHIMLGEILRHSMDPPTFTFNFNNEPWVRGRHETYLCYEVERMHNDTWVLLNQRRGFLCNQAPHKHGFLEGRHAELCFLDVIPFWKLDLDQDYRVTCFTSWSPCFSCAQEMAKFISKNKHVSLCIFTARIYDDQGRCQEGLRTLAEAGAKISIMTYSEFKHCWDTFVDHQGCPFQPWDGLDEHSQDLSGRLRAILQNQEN
A3G conf – APOBEC3G deaminase inhibitor retest, confirmation, biochemical, fluorescence, single-stranded DNA substrate, single concentration. recombinant A3G ssDNA deaminase, UDG/FAM-TAMRA fluorescence. 890 tested, 72% active. shares compounds with A3G deaminase. inhibition, % at 20 µM. AID 493152, 2011;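 active = inhibition reaching a set limit in any replicate at 20 µM, the limit being 80% of the first screen's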
UDG ctr A3G – E. coli UDG inhibitors, confirmation, counter-screen for APOBEC3G inhibitor project, biochemical, single concentration, fluorescence, FAM/TAMRA oligo. AID 504715, 2011. inhibition, % at 20 µM. UDG counterscreen. shares compounds with A3G deaminase. 710 tested, under 10 active;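 active = compounds giving 40% or more inhibition at 20 µM in any one of the three replicates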;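 note: inhibitors lower the FAM signal released by uracil excision and alkaline cleavage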
UCH37 confirm – retest of human UCH37 deubiquitinase inhibitors, confirmation, biochemical, Ub-AMC cleavage rate, fluorescence; 480 tested, 27% active; AID 624100, 2012; Proteasome-bound UCH37; inhibition, % at 20 µM; shares compounds with UCH37 inh;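 active = average inhibition over replicates above about 50%, so the earlier screening hit is confirmed, limit read from the data; inactive = the rest, counted as false positives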;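 note: based on cleavage rate fitted by regression over a 30 min kinetic read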
Large screens that a line does not name were inactive (follow-up assays come after a bar, where shown).

O=C1NC(=O)C(Sc2ccccc2[N+](=O)[O-])C(=O)N1	GASC-1 inh 69, A3G deaminase 46 | A3G conf 63 | UDG ctr A3G inactive
O=C1C(=O)c2ccccc2-c2ccccc21	UCH37 inh 87 | UCH37 confirm 101
CN(C)c1ccc(C(=O)NN=CC23CC[C@@H](O)CC2(O)CC[C@@H]2[C@@H]3CCC3(C)C(C4=CC(=O)OC4)CCC23O)cc1 (stereo not given in full)	none (no result: GASC-1 inh, APOBEC3A inh, A3G deaminase)
O=P(C(=NO)N1CCCCC1)(N1CCOCC1)N1CCOCC1	none (no result: GASC-1 inh, APOBEC3A inh, A3G deaminase)
CN1CCN(c2ccc([N+](=O)[O-])c3no[n+]([O-])c23)CC1	UCH37 inh 42 (no result: APOBEC3A inh, A3G deaminase) | UCH37 confirm inactive
O=C1C=CC(=O)C=C1	A3G deaminase 82 (no result: GASC-1 inh) | A3G conf 88 | UDG ctr A3G inactive
CC(C)(C)N1C(=O)NC(=O)/C(=C\c2ccc3c(c2)CCN3CCCCl)C1=O	UCH37 inh 64 | UCH37 confirm inactive
N#Cc1c(N=Cc2ccc(O)cc2O)sc2c1C1CCN2CC1	none (no result: GASC-1 inh, APOBEC3A inh, A3G deaminase)
CN1/C(=C\C=C2C(=O)NC(=O)NC2=O)C(C)(C)c2ccccc21	UCH37 inh 39 | UCH37 confirm inactive
O=C(NN=C1CN2CCC1CC2)c1cc2ccccc2cc1O	none (no result: GASC-1 inh, APOBEC3A inh, A3G deaminase)
Cc1ccc2c(c1)CC1(CN2C)C(=O)NC(=O)N(CCC2=CCCCC2)C1=O (stereo not given)	UCH37 inh 35 | UCH37 confirm inactive
O=C(CSC1c2ccccc2-c2ccccc21)NN=Cc1ccccc1O	none (no result: GASC-1 inh, APOBEC3A inh, A3G deaminase)
O=[N+]([O-])c1ccccc1Cl	none
C=C(C)C(Cc1c(OC)ccc(C(=O)/C=C/c2ccc(O)cc2)c1O)OO (stereo not given)	UCH37 inh 49 (no result: GASC-1 inh) | UCH37 confirm inactive
O=c1[nH]c(=O)n(-c2cccc3ccccc23)c(O)c1/C=N/N1CCCCCC1	A3G deaminase 68 | A3G conf inactive | UDG ctr A3G inactive
Cc1nc2c(=O)n(C)c(=O)nc-2n(C)n1	GASC-1 inh 92, UCH37 inh 100 | UCH37 confirm 100
COC(=O)C1=C(c2cccc(C#N)c2)C[C@@H]2CC[C@H]1N2C(=O)NCCOc1ccccc1Cl	UCH37 inh 46 | UCH37 confirm inactive
O=C(O)CC1OCC=C2CN3CCC45c6ccccc6NC4C1C2CC35 (stereo not given)	none (no result: UCH37 inh)
CC[C@H](C)C=C(C)/C=C/C1=CC2=C(Cl)C(=O)[C@@](C)(OC(C)=O)C(=O)C2=CO1	none (no result: GASC-1 inh, APOBEC3A inh, A3G deaminase)
COc1ccc(C=NN=C(N)N)cc1	none (no result: GASC-1 inh, APOBEC3A inh, A3G deaminase)
Cc1nn(CCC#N)c2c1P(=S)(N1CCCC1)OC(c1ccc(F)cc1)=N2 (stereo not given)	A3G deaminase 67 | A3G conf 67
c1cncc(C2Nc3cccc4cccc(c34)N2)c1	A3G deaminase 45 | A3G conf 64
ON=Cc1c[nH]c2ccccc12	none (no result: GASC-1 inh, APOBEC3A inh, A3G deaminase)
O=C(Nc1ccc(Cl)c(Cl)c1)c1ccco1	none
C[C@]12CCC3C(CCC4=CC(=NOCC(=O)NC(CCC(=O)O)C(=O)O)CC[C@@]43C)C1CCC2O (stereo not given in full)	none (no result: GASC-1 inh, APOBEC3A inh, A3G deaminase)
O=C(O)CC1OCC=C2CN3CCC45C6=CC(=O)C(=O)C([N+](=O)[O-])=C6NC4C1C2CC35 (stereo not given)	UCH37 inh 97 (no result: APOBEC3A inh, A3G deaminase) | UCH37 confirm 97
CN1CCN(c2ccc(S(C)(=O)=O)cc2[N+](=O)[O-])CC1	none
O=C1NC(=O)C(Nc2ccc(Cl)c(Cl)c2)C(=O)N1	UCH37 inh 59 (no result: GASC-1 inh, APOBEC3A inh, A3G deaminase) | UCH37 confirm inactive
Cc1cccc(-n2c(O)c(/C=N/Nc3nc4c(c(=O)n(C)c(=O)n4C)n3C)c(=O)[nH]c2=S)c1	UCH37 inh 27 | UCH37 confirm inactive
Oc1ccc(C=NNP(=S)(c2ccccc2)c2ccccc2)c(O)c1O	none (no result: GASC-1 inh, APOBEC3A inh, A3G deaminase)
CCN1C(=O)/C(=C/c2ccc3c(c2)CCN3CCCCl)C(=O)NC1=S	none (no result: APOBEC3A inh, A3G deaminase)
Cn1c(O)c(C(=O)c2ccccc2)c(=O)n(C)c1=O	UCH37 inh 42 | UCH37 confirm inactive
COC(=O)C1=C(c2cccc(C#N)c2)C[C@@H]2CC[C@H]1N2C(=O)NCCOc1ccccc1	none
FC(F)(F)C(=NP(=S)(N1CCOCC1)N1CCOCC1)N1CCOCC1	none (no result: GASC-1 inh, APOBEC3A inh, A3G deaminase)
